Screening results: PubChem BioAssay, several laboratories
Myeloid diff 2: promotes myeloid progenitor differentiation; ER-HoxA9 myeloid progenitors, lysozyme-GFP differentiation, flow cytometry; calls only at 10 µM; hit rate 1% among 360,000; AID 624256;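 active means normalized GFP-positive differentiation at or above the plate's own cutoff, the solvent-only control mean plus 3 SD; inconclusive means no clear call, values can overlap the other calls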;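 further: cells exposed to compound for four days before flow analysis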
Exocytosis inh: lytic granule exocytosis inhibition | TALL-104 LAMP-1 surface exposure, flow cytometry; cells stimulated with thapsigargin and PMA | inhibition, % at 10 µM | hit rate 0.66% among 360,000 | AID 651702;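 active means inhibition above about 55%, limit read from the data; inconclusive means no clear call, values can overlap the other calls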
Arrestin-AP2 inh: inhibitors of human beta-arrestin and AP2 interaction | FITC-arrestin peptide / GST-AP2 beads, flow cytometry; AP2 beta2 appendage carries R879A mutation | inhibition, % at 10 µM | hit rate 0.31% among 340,000;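 active means inhibition above a set limit, near 3 SD of compounds lacking own fluorescence, cut at about 54% in these data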
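System: GST-AP2 R879A glutathione beads; medium: PBS, Tween 20 0.05%, BSA 0.1%; reagent: fluorescein-tagged arrestin peptide at 50 nM final; schedule: pre-incubation 12 min, peptide binding 1 h, room temperature; detection: flow cytometry, FL1 (488/535 nm); read-out: inhibition as reduced fluorescein signal on beads, percent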
ABCB6 inh 2: human ABCB6 transporter inhibition. Q9NP58. K562-ABCB6 porphyrin accumulation, flow cytometry, 1 h; hits give low values. fluorescence ratio to DMSO, % at 10 µM. hit rate 0.19% among 360,000. AID 602162;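 active means fluorescence ratio to DMSO below 75%, the collection mean minus 3 SD; inconclusive means too few cells collected in the well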;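 further: signal is porphyrin accumulated inside mitochondria; lower ratio means ABCB6 inhibition with less porphyrin fluorescence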
NRP1-CendR mod: NRP-1/CendR interaction modulation; FAM-RPARPAR peptide binding to NRP-1, fluorescence polarization; AID 602438; inhibition, % at 25 µM; hit rate 0.85% among 360,000;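 active means inhibition or corrected inhibition above about 18%, plus a signal ratio from 0.5 to 1.5, limit read from the data, passing the limit was not always enough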
ATG4B inh: blocks human ATG4B protease cleavage of LC3 substrate | AID 504462 | Q9Y4P1 | hit rate 0.51% among 340,000 | ATG4B cleavage of LC3-PLA2, NBD-HPC fluorescence, 1 h | inhibition, % at 8.33 µM; in the data active means inhibition above about 40%
Each line names hits and unclear results; the compound was inactive in the other large screens. Shown are actives, neighbours in structure and some others; about 3.3% of the full set was active somewhere.

O=C1NC[C@H](CCCCN2C[C@H](Cc3ccc(O)cc3)N(CCc3ccc(O)cc3)C(=O)C2=O)N(CCc2ccccc2)C1=O	none (no result: Arrestin-AP2 inh, ATG4B inh)
CC(=O)OCCCN1c2ccccc2Nc2nnc(-c3ccccc3)cc21	Myeloid diff 2 active
Nc1c(C(=O)NCc2ccc3c(c2)OCO3)c2nc3ccccc3nc2n1CCCN1CCOCC1	none (no result: Myeloid diff 2)
Cc1ccccc1CN1C(=O)CS/C1=N/N=C/c1ccco1	NRP1-CendR mod 29
Oc1ccc(-c2nc3ncccn3c2Nc2ccc3c(c2)OCO3)cc1	NRP1-CendR mod 24
CC1(C)OC(=O)C2=C(C[C@@H](CCc3ccccc3)O[C@@H]2c2ccc(Cl)cc2)O1	none (no result: Arrestin-AP2 inh, ATG4B inh)
COc1cc(C(=O)OCc2ccccc2C#N)ccc1OCC(=O)N1CCOCC1	none
N#Cc1c(C(F)(F)F)cc(-c2ccccc2)nc1SCc1nc(N)nc(N2CCOCC2)n1	Myeloid diff 2 active
CCN(C(=O)COC(=O)c1c2c(nc3ccccc13)/C(=C/c1ccccc1)CC(C)C2)C1CCS(=O)(=O)C1 (centres undefined)	Myeloid diff 2 active
COCCNC(=O)/C(C#N)=C/c1c(N2CCN(c3ccc(OC)cc3)CC2)nc2c(C)cccn2c1=O	none
O=C(COC(=O)COc1ccccc1)Nc1ncc([N+](=O)[O-])s1	none
Cc1ccc2nccc(C(=O)N3CCCC(Nc4ccc(F)cc4)C3)c2c1 (centres undefined)	NRP1-CendR mod 22
COc1cccc(C(=O)NC2CCN(CC(=O)NCc3ccccc3OC)CC2)c1	NRP1-CendR mod 34.5
CCOC(=O)c1c(NC(=O)C2Cc3ccccc3C(=O)O2)sc2c1CCCC2 (centres undefined)	none
Cn1c(=O)c2c(nc(CN3CCOCC3)n2CCN2CCOCC2)n(C)c1=O	NRP1-CendR mod 27
CCN(CC(=O)NCc1ccncc1)S(=O)(=O)c1ccccc1	Exocytosis inh inconclusive
COc1ccccc1C(=O)NC(=S)Nc1ccc(NC(=O)c2ccco2)cc1	Exocytosis inh 68.0
O=C(COC(=O)C12CC3CC(CC(C3)C1)C2)Nc1nc2c(F)c(F)c(F)cc2s1	Myeloid diff 2 inconclusive, NRP1-CendR mod 30.9
CC(NCCOCCOc1ccccc1)c1ccccc1 (centres undefined)	NRP1-CendR mod 26
O=C(Nc1cc2c(cc1C(=O)O)OCCCO2)c1ccc(C(F)(F)F)cc1	none
CCN1CCN(S(=O)(=O)c2ccc3ccccc3c2)CC1	none
O=C1OC(c2ccccc2)(c2ccc3cc(O)ccc3c2)c2ccccc21 (centres undefined)	Myeloid diff 2 active
CS(=O)(=O)Nc1cccc(NC(=O)C2Cc3c(-c4ccco4)ccnc3O2)c1 (centres undefined)	none (no result: Arrestin-AP2 inh, ATG4B inh)
O=Cc1cc2ccccc2nc1SCCCF	Myeloid diff 2 active, Exocytosis inh 58.9
O=C(CCc1ccccc1)NNC(=O)Nc1ccc(F)c(Cl)c1	none
COCCN(C(=S)Nc1ccccc1C)C(C)c1cccs1 (centres undefined)	NRP1-CendR mod 26
COc1ccccc1NS(=O)(=O)c1ccc(Cl)c(NC(=O)c2sc3cc(Cl)ccc3c2Cl)c1	none (no result: Myeloid diff 2)
COc1ccc(C(NCC(=O)NC(C)c2ccc(Cl)cc2)c2ccccc2)cc1 (centres undefined)	none
O=C(CSc1nnc(-c2c[nH]c3ccccc23)o1)N(Cc1ccccc1)c1ccc(F)cc1	Exocytosis inh 78.2
CCc1nc(N2CCN(C(=O)CCCl)CC2)c2c3c(sc2n1)CCCC3	none (no result: Arrestin-AP2 inh, ATG4B inh)
O=C(NCc1ccccn1)C1CCN(C2CCN(Cc3cccc(F)c3)CC2)CC1	NRP1-CendR mod 23 (no result: Arrestin-AP2 inh, ATG4B inh)
O[C@@H](c1cc(C(F)(F)F)nc2c(C(F)(F)F)cccc12)[C@H]1CCCCN1	none
CN1CCN(S(=O)(=O)c2ccc(NC(=O)Nc3cccc(Cl)c3)cc2)CC1	NRP1-CendR mod 27.0
CCN(CC)CCN(C(=O)c1ccc(S(=O)(=O)N(C)C2CCCCC2)cc1)c1nc2c(C)cccc2s1	none
C=C1C(O)[C@@H]2O[C@]3(CC[C@H](/C=C/C(C)[C@@H]4CC(C)=CC5(O[C@H](C[C@@](C)(O)CO)CCC5O)O4)O3)CC[C@H]2O[C@@H]1C(O)CC(C)[C@H]1OC2(CCCCO2)CCC1C (some centres undefined)	none (no result: Myeloid diff 2, Exocytosis inh, Arrestin-AP2 inh, ABCB6 inh 2, NRP1-CendR mod)
O=C(O)C1C2C=CC(O2)C1C(=O)Nc1ccc(S(=O)(=O)Nc2ccccc2)cc1 (centres undefined)	Exocytosis inh 101.6
O=C(CC1SC2=NCCN2C1=O)Nc1ccc(Cl)cc1 (centres undefined)	NRP1-CendR mod 27.0
Cc1ccccc1OCCOC(=O)c1ccc(S(=O)(=O)N2CCCC2)cc1	none
CCCCCCOc1ccc(/C(C)=N/NC2=NCCN2)cc1	Exocytosis inh 59
COCCNC(=O)/C(C#N)=C/c1c(N2CCN(c3cccc(Cl)c3)CC2)nc2c(C)cccn2c1=O	NRP1-CendR mod 19
CN1C(C(=O)Nc2ccccn2)=C(O)c2sccc2S1(=O)=O	Myeloid diff 2 active
Cc1ccc(S(=O)(=O)N2CCN(CC(=O)N(CC(C)C)c3c(N)n(CC(C)C)c(=O)[nH]c3=O)CC2)c(C)c1	NRP1-CendR mod 49
C=CCNC(=O)N1CCCC(C(=O)c2cccc(OC(C)C)c2)C1 (centres undefined)	none
